How the values were obtained:
[1] = test system: Mus musculus; experiment: Hypnotic dose required to cause a loss of righting reflex for a minimum period of 30 s in 50 percent of treated mice after intravenous administration.; assay type: functional
Procedure, shortened: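 Mice given steroid intravenously. The endpoint was loss of righting reflex lasting at least 30 s. The dose producing this in 50% of treated mice (HD50) was derived by probit analysis and expressed in µmol·kg-1.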

[2] = molecular target: GABA-A receptor; anion channel; experiment: Inhibition of binding of tert-butyl bicyclophosphorothionate ([35 S]TBPS) at Gamma-aminobutyric acid A receptor from rat whole brain membranes; assay type: cell membranes, Membrane

| Structure (SMILES) | HD50 [1] | IC50 [2] |
| --- | --- | --- |
| C[C@]12CC[C@@H](O)C[C@@H]1CC[C@@H]1[C@@H]2CC[C@@]2(C)[C@H]1C[C@@H]1O[C@@H]12 | 17.3 µM/kg | 255 nM |
| C[C@]12CC[C@@H](O)C[C@@H]1CC[C@@H]1[C@@H]2CC[C@]2(C)[C@@H](O)CC[C@@H]12 [ANDROSTANDIOL] | 239.4 µM/kg | 1870 nM |
| C[C@]12CC[C@@H](O)C[C@H]1CC[C@@H]1[C@@H]2CC[C@@]2(C)[C@H]1CC[C@@]21CO1 | 22.6 µM/kg | 221 nM |
| C[C@]12CC[C@@H](O)C[C@@H]1CC[C@@H]1[C@@H]2CC[C@]2(C)C(=O)CC[C@@H]12 [ANDROSTERONE] | 68.9 µM/kg | 1370 nM |
| C[C@]12CC[C@@H](O)C[C@@H]1CC[C@@H]1[C@@H]2CC[C@@]2(C)[C@H]1CC[C@@]21CO1 | 19.8 µM/kg | 55 nM |
| C[C@]12CC[C@@H](O)C[C@@H]1CC[C@@H]1[C@@H]2CC[C@]2(C)[C@@H](C(=O)CO)CC[C@@H]12 | 18.5 µM/kg | 192 nM |
| C[C@]12CC[C@@H](O)C[C@@H]1CC[C@@H]1[C@@H]2CC[C@@]2(C)[C@H]1C[C@@H]1CO[C@@H]12 | 146.9 µM/kg | 2530 nM |
| CC(=O)[C@H]1CC[C@H]2[C@@H]3CC[C@@H]4C[C@H](O)CC[C@]4(C)[C@H]3CC[C@]12C [ELTANOLONE] | 9.5 µM/kg | 145 nM |
| CC(=O)[C@H]1CC[C@H]2[C@@H]3CC[C@H]4C[C@H](O)CC[C@]4(C)[C@H]3CC[C@]12C [BREXANOLONE] | 10 µM/kg | 155 nM |
| CO[C@H]1CC[C@H]2[C@@H]3CC[C@H]4C[C@H](O)CC[C@]4(C)[C@H]3CC[C@]12C | 23.1 µM/kg | 210 nM |
| C[C@]12CC[C@@H](O)C[C@@H]1CC[C@@H]1[C@@H]2CC[C@@]2(C)[C@H]1CC[C@@]21CCO1 | 62.8 µM/kg | 232 nM |
| CC(=O)[C@H]1CC[C@H]2[C@@H]3CC[C@H]4C[C@H](O)CC[C@]4(C)[C@H]3C(=O)C[C@]12C [ALFAXALONE] | 6.3 µM/kg | – |
| C[C@]12CC[C@H]3[C@@H](CC[C@H]4CC(O)CC[C@@]43C)[C@@H]1CC(=O)C2 (stereo not given in full) | 134.7 µM/kg | – |
| C[C@]12CC[C@@H](O)C[C@@H]1CC[C@@H]1[C@@H]2CC[C@]2(C)[C@@H]3O[C@@H]3C[C@@H]12 | 68.4 µM/kg | 5350 nM |
| C[C@]12CC[C@@H](O)C[C@H]1CC[C@@H]1[C@@H]2CC[C@@]2(C)[C@H]1C[C@@H]1O[C@@H]12 | 38 µM/kg | 159 nM |
| C[C@]12CC[C@@H](O)C[C@@H]1CC[C@@H]1[C@@H]2CC[C@@]2(C)[C@H](C#N)CC[C@@H]12 | 114.9 µM/kg | 1240 nM |

From ChEMBL document CHEMBL1133501, “Conformationally constrained anesthetic steroids that modulate GABA(A) receptors” (J Med Chem, 2000)
